Measured values from ChEMBL document CHEMBL4837254, “Discovery of Investigational Drug CT1812, an Antagonist of the Sigma-2 Receptor Complex for Alzheimer's Disease” (ACS Med Chem Lett, 2021).
pEC50, pKi: −log10 of the molar value. Active and inactive are the calls of the source. The rule behind the calls is not given here.

How the values were obtained:
[1] = target: Voltage-gated inwardly rectifying potassium channel KCNH2 (Homo sapiens, UniProt Q12809)
[2] = Ratio of drug level in brain to plasma measured after 24 hrs; type: ADME, cell-free; settings: brain and plasma, read-out: BPR
N2a = assay: Anti-synaptotoxic activity against mouse Neuro-2a cells assessed as inhibition of amyloid beta (1 to 42)-induced cytotoxicity by MTT-based Trafficking assay; type: functional
[3] = Half life in mouse liver microsomes; type: ADME, Microsome
[4] = target: Sigma intracellular receptor 2 (Homo sapiens, UniProt Q5BJF2); assay: Binding affinity to Sigma 2-receptor (unknown origin)
Chain of Sigma intracellular receptor 2 (Q5BJF2 whole entry): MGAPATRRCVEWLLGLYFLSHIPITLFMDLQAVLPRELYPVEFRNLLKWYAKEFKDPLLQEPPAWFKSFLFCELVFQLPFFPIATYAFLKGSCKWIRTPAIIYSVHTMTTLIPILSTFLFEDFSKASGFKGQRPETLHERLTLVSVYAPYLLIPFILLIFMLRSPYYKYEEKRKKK

[5] = Cognitive enhancing effect in transgenic hAPP Swe/Ldn mouse assessed as swimming length measured after 3 days by Morris Water maze method (reference value: 2854 +/-267 cm); type: ADME; settings: buffer, 72 h, time 3 day
[6] = Free drug level in brain; type: ADME, tissue-based
Mus musculus = assay: Induction of amyloid beta oligomer release in interstitial brain fluid in iv dosed transgenic hAPP Swe/Ldn mouse; type: functional, organism-based
Method in brief: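 Compound given intravenously to live transgenic mice. Microelectrodes coated with antibodies to total Aβ or to Aβ oligomers were inserted into the brain, and soluble Aβ in interstitial fluid was measured minute by minute.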

[7] = Cognitive enhancing effect in non-transgenic mouse assessed as swimming length measured after 1 day by Morris Water maze method (reference value: 3791 +/-150 cm); type: ADME; settings: buffer, 24 h
[8] = Cognitive enhancing effect in non-transgenic mouse assessed as swimming length measured after 2 day by Morris Water maze method (reference value: 2666 +/-294 cm); type: ADME; settings: buffer, 48 h
[9] = Improvement in learning and spatial memory in transgenic hAPP Swe/Ldn mouse assessed as spontaneous alteration measured by Y-maze method (reference value: 56.1 +/-2.8%); type: ADME
[10] = Reversal of amyloid beta oligomer-induced vesicular membrane trafficking in Sprague-Dawley rat neurons at 1 uM pretreated with amyloid beta oligomer for 1 hr followed by compound treatment by ELISA relative to control; type: functional; settings: Neuron
[11] = Cognitive enhancing effect in non-transgenic mouse assessed as swimming length measured after 4 days by Morris Water maze method (reference value: 1797 +/-219 cm); type: ADME; settings: buffer, 96 h, time 4 day
[12] = Cognitive enhancing effect in non-transgenic mouse assessed as restoration of freezing time measured by Contextual fear conditioning test (reference value: 52 +/-5%); type: ADME
[13] = Cognitive enhancing effect in non-transgenic mouse assessed as swimming length measured after 3 days by Morris Water maze method (reference value: 2173 +/-213 cm); type: ADME; settings: buffer, 72 h, time 3 day
[14] = Free drug level in plasma; type: ADME, cell-free
[15] = Ratio of AUC in Brain to AUC in plasma; type: ADME, cell-free; settings: brain and plasma; read-out: Ratio AUC
[16] = Reversal of amyloid beta oligomer-induced vesicular membrane trafficking in Sprague-Dawley rat neurons pretreated with amyloid beta oligomer for 1 hr followed by compound treatment by ELISA; type: functional, tissue-based; settings: neuron
[17] = Efflux ratio of apparent permeability from basolateral to apical membrane over apical to basolateral membrane in human Caco2 cells; type: ADME, cell-based; settings: Caco-2
[18] = Unbound brain-to-plasma concentration ratio measured after 24 hrs; type: ADME, cell-free; settings: brain and plasma, read-out: K(p,uu,brain)
[19] = Cognitive enhancing effect in transgenic hAPP Swe/Ldn mouse assessed as restoration of freezing time measured by Contextual fear conditioning test (reference value: 32 +/-6%); type: ADME
[20] = Cognitive enhancing effect in transgenic hAPP Swe/Ldn mouse assessed as swimming length measured after 4 days by Morris Water maze method (reference value: 2426 +/-287 cm); type: ADME; settings: buffer, 96 h, time 4 day
[21] = Improvement in learning and spatial memory in non-transgenic mouse assessed as spontaneous alteration measured by Y-maze method (reference value: 62.6 +/-3.7%); type: ADME
[22] = Cognitive enhancing effect in transgenic hAPP Swe/Ldn mouse assessed as swimming length measured after 1 day by Morris Water maze method (reference value: 3518 +/-138 cm); type: ADME; settings: buffer, 24 h
[23] = Prevention of vesicular membrane trafficking in Sprague-Dawley rat neurons assessed as inhibition of amyloid beta oligomer binding to […] receptor at 10 uM pretreated with compounds followed by amyloid beta oligomer challenge and measured after 1 hr by ELISA relative to control; type: functional; settings: Neuron
[24] = Cognitive enhancing effect in transgenic hAPP Swe/Ldn mouse assessed as swimming length measured after 2 day by Morris Water maze method (reference value: 3252 +/-329 cm); type: ADME; settings: buffer, 48 h
[25] = Prevention of vesicular membrane trafficking in Sprague-Dawley rat neurons assessed as inhibition of amyloid beta oligomer binding to […] receptor pretreated with compounds followed by amyloid beta oligomer challenge and measured after 1 hr by ELISA; type: functional, tissue-based; settings: neuron

Chain of Voltage-gated inwardly rectifying potassium channel KCNH2 (Q12809 whole entry): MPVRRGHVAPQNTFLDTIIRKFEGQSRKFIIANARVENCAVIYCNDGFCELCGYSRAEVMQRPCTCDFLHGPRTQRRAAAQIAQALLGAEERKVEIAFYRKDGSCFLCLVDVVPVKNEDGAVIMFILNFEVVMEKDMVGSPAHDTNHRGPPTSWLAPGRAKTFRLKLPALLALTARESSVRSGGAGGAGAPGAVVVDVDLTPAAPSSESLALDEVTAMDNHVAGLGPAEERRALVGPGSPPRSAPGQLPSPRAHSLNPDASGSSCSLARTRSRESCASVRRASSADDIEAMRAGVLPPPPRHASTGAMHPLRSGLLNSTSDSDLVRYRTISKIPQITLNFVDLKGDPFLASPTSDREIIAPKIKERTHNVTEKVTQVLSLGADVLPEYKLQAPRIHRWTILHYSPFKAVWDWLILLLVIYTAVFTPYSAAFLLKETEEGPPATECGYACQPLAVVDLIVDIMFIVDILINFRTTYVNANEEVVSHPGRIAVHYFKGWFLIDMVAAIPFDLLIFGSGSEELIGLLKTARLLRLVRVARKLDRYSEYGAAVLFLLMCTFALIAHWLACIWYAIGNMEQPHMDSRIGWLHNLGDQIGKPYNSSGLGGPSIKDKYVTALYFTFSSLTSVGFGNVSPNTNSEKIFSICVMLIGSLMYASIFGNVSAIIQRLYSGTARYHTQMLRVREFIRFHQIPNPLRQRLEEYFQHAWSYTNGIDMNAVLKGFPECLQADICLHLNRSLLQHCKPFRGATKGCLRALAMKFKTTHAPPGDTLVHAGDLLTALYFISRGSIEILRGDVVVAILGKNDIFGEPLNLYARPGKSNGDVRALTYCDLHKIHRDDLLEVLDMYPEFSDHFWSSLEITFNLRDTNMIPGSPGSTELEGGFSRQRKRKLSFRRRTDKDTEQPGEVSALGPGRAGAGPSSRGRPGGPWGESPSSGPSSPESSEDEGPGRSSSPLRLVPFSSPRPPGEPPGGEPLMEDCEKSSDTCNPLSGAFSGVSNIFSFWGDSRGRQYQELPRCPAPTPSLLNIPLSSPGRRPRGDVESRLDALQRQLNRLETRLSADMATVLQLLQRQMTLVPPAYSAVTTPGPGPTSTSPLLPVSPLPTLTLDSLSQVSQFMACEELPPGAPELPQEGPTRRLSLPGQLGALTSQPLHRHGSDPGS

For `C[C@H](CCc1ccc(Cl)cc1)NCc1ccc(C(F)(F)F)cc1`, the pEC50 [1] was 6.11, the Kp at 24 h [2] was 2 and the Activity (N2a) was 5.7 µM. It also gave a half-life [3] of 27 min.
Work on `C[C@@H](CCc1ccc(Cl)c(Cl)c1)NCc1ccc(C(F)(F)F)cc1` yielded a pEC50 [1] of 5.96, an Activity (N2a) of 11.7 µM and a half-life [3] of 53 min. The pKi [4] was 6.92.
In the case of `COc1cc(CCC(C)NCc2ccc(C(F)(F)F)cc2)ccc1O` (configuration not stated), the Activity (N2a) was 2.2 µM.
`C[C@H](CCc1ccc(Cl)c(Cl)c1)NCc1ccc(C(F)(F)F)cc1` showed a pEC50 [1] of 5.36, a Kp at 24 h [2] of 8.2 and an Activity (N2a) of 2 µM. The half-life [3] was 33 min.
For `CC(C)(C)Oc1cc(CCC(C)(C)N2Cc3ccc(S(C)(=O)=O)cc3C2)ccc1O`, the Activity [5] was 1987 cm, the fraction unbound [6] was 0.13 and the Activity (Mus musculus) was “Active”. It also gave an Activity [7] of 3317 cm, a pEC50 [1] of 4.59 and an Activity [8] of 2739 cm. For the same compound, the Activity [9] was 58.5%, the inhibition at 1 µM [10] was 88% and the Activity [11] was 2008 cm. It also gave an Activity [12] of 51%, an Activity [13] of 2262 cm and a fraction unbound [14] of 0.05. It also gave a Kp at 24 h [2] of 5.7, a Kp [15] of 2.51 and a pEC50 [16] of 6.45. For the same compound, the efflux ratio [17] was 0.95, the Activity (N2a) was 0.31 µM and the half-life [3] was 45 min. The Kp uu at 24 h [18] was 6.75, the Activity [19] was 45% and the Activity [20] was 1611 cm. For the same compound, the Activity [21] was 65.3%, the Activity [22] was 3230 cm and the inhibition at 10 µM [23] was 71%. It also gave a pKi [4] of 8.07, an Activity [24] of 2332 cm and a pEC50 [25] of 5.17.
Work on `COc1cc2c(cc1OC)CN([C@H](C)CCc1ccc(Cl)c(Cl)c1)C2` yielded a pEC50 [1] of 6.54, an Activity (N2a) of 0.7 µM and a half-life [3] of 61 min. The pKi [4] was 9.36.
With `CC(C)Oc1cc(CCC(C)(C)N2Cc3cccc(F)c3C2)ccc1O` the pEC50 [1] was 5.02, the Kp at 24 h [2] was 5.4 and the Kp [15] was 5.64. For the same compound, the Activity (N2a) was 0.25 µM, the half-life [3] was 4 min and the pKi [4] was 7.96.
Work on `COc1cc(CC[C@@H](C)N2Cc3cccc(F)c3C2)ccc1O` yielded an Activity (N2a) of 0.25 µM and a half-life [3] of 16 min.
